Activity calls are given as the source filed them. The rule behind the calls is not given here.
Legend:
MRRL-CH1 [1] = experiment: Inhibitory effect on outgrowth of MRRL-CH1 cell line at 1 uM concentration; No Effect; assay type: functional, cell-based; settings: Manduca sexta
Outline: (§1)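 Embryonic Manduca sexta MRRL-CH1 cells, grown attached in DL medium in room air. Analogue in DMSO was added to well cultures 2–4 days after seeding, for 48 h. Drug was then diluted 16-fold by two medium exchanges, and cells were followed for 6 more days. Neurite outgrowth and reversibility were judged from photographs taken at 0, 24 and 48 h of exposure and at 24, 48 and 144 h after removal. Duplicates, with DMSO vehicle control.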

MRRL-CH1 [2] = experiment: Inhibitory effect on outgrowth of MRRL-CH1 cell line at 5 uM concentration; No Effect; assay type: functional, cell-based; settings: Manduca sexta; outline: as §1
MRRL-CH1 [3] = experiment: Inhibitory effect on outgrowth of MRRL-CH1 cell line at 0.5 uM concentration; No Effect; assay type: functional, cell-based; settings: Manduca sexta; outline: as §1
Rattus norvegicus = species on record: Rattus norvegicus; experiment: Concentration required to reduce the length of total axon plexus in rat embryonic hippocampal neurons; assay type: functional
SH-SY5Y = experiment: Concentration required to inhibit neurite outgrowth in SH-SY5Y cell line; assay type: functional, cell-based
MRRL-CH1 [4] = experiment: Inhibitory effect on outgrowth of MRRL-CH1 cell line at 0.5 uM concentration; Reversible; assay type: functional, cell-based; settings: Manduca sexta; outline: as §1
MRRL-CH1 [5] = experiment: Inhibitory effect on outgrowth of MRRL-CH1 cell line at 1 uM concentration; Irreversible; assay type: functional, cell-based; settings: Manduca sexta; outline: as §1
MRRL-CH1 [6] = experiment: Inhibitory effect on outgrowth of MRRL-CH1 cell line at 5 uM concentration; Irreversible; assay type: functional, cell-based; settings: Manduca sexta; outline: as §1

SMILES | Inhibitory effect (MRRL-CH1 [1]) | Inhibitory effect (MRRL-CH1 [2]) | Inhibitory effect (MRRL-CH1 [3]) | Concentration (Rattus norvegicus) [µM] | Concentration (SH-SY5Y) [µM] | Inhibitory effect (MRRL-CH1 [4]) | Inhibitory effect (MRRL-CH1 [5]) | Inhibitory effect (MRRL-CH1 [6])
CCCCCCCCCC(=O)N[C@H](CN1CCOCC1)[C@H](O)c1ccccc1 | inactive | inactive | inactive | 50 | 20 | – | – | –
CCCCCCCCCC(=O)N[C@H](CN1CCOCC1)[C@H](O)c1ccc(OC)cc1 | – | – | – | – | – | Reversible | Irreversible | Irreversible
CCCCCCCCCC(=O)N[C@H](CN1CCOCC1)[C@H](O)c1ccc2c(c1)OCO2 | – | – | – | – | – | Reversible | Irreversible | Irreversible
CCCCCCCCCC(=O)N[C@H](CN1CCOCC1)[C@H](O)c1ccc(OC(C)(C)C)cc1 | – | – | – | – | – | Reversible | Irreversible | Irreversible

From ChEMBL document CHEMBL1147630, “New PDMP analogues inhibit process outgrowth in an insect cell line” (Bioorg Med Chem Lett, 2004)
